Assay: Toxicity liver stage against HepG2, at 10uM
Format: cell-based
Parameters: test concentration 10 uM, cell line HepG2-A16-CD81EGFP
Details: human, HepG2-A16-CD81EGFP cells; read-out: INHIBITION
Procedure, shortened: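 Uninfected HepG2-A16-CD81EGFP cells, 3 × 10^3 per well, 1536-well, plated on prespotted compound at 10 μM final, parasite-free screening media added to match infected plates; puromycin 10 μM positive, DMSO 0.5% negative; run in parallel with 48 h PbLuc assay at 37 °C, 5% CO2; viability by CellTiter-Glo luminescence, normalized to controls.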

First: Cn1cc(NC(=O)NC2CCCN(c3ccccc3Cl)C2=O)cn1 (stereo unspecified)
Second: Cc1cnn(CC2CCCN2C(=O)Cc2n[nH]c3ccccc23)c1 (stereo unspecified)
The cytotoxicity at 10 µM of the first is lower: -41.8% for the first, -9.16% for the second.

Compared with `CCc1nnsc1C(=O)N(C)Cc1ccc(C)o1`, `CCNC(=O)[C@@H]1C[C@H](NC(=O)Cc2ccsc2)CN1Cc1ccc(C)o1` is higher in cytotoxicity at 10 µM: -46.5% for the first, -11.8% for the second.

Compared with `CC1COCCN1C(=O)NCCCn1ccnc1` (stereo unspecified), `Cn1c(=O)oc2ccc(NC(=O)N3CCSCC3)cc21` is higher in cytotoxicity at 10 µM: -44.9% for the first, 2.58% for the second.

Going from `CCN(C)c1ccc(CNS(=O)(=O)CC2CCCO2)cc1F` (stereo unspecified) to `CNS(=O)(=O)CCCN1CCCC1c1cc(C)on1` (stereo unspecified), the cytotoxicity at 10 µM falls from 11.9% to -6.31%.

Compared with `COc1cccc(N2CCN(CCC(=O)NC3CCCC3)CC2)c1`, `Cn1ccnc1CN1CCC2(CC1)CC(N1CCCC1)c1ccccc12` (stereo unspecified) is higher in cytotoxicity at 10 µM: -5.93% for the first, 7.24% for the second.

Compared with `Cn1cc(-c2cnc(-c3ccnn3C)nc2)cc1C(=O)NC1CC1`, `CNC(=O)c1ccc(C(=O)N2CCCCC2Cn2cc(C)cn2)cn1` (stereo unspecified) is lower in cytotoxicity at 10 µM: 3.77% for the first, -3.54% for the second.

Going from `C[C@H](O)CNc1cc(-c2cn[nH]c2)ncn1` to `CCc1cc(NCCCOC2CCCC2)ncn1`, the cytotoxicity at 10 µM rises from -15.6% to -1.41%.

Going from `CCOC(=O)c1coc(N2CCN(Cc3cc(C)cc(C)c3)C(=O)C2)n1` to `Cc1cc(C)n(CC(C)NC2CCN(Cc3cccc(O)c3)CC2)n1` (stereo unspecified), the cytotoxicity at 10 µM falls from 4.24% to -2.01%.

Going from `CCc1ncc(C(=O)N2C[C@@H](C)O[C@@H](C)C2)cn1` to `Nc1ncc(CN2C[C@H](C3CC3)[C@@H](N)C2)cn1`, the cytotoxicity at 10 µM falls from -4.34% to -44.6%.

Compared with `COc1ccc(C(C(=O)O)N(C)CCN2CCCC2)cc1F` (stereo unspecified), `Cc1ccc(C(=O)N2CCN(CC(O)c3ccc(F)cc3)CC2)s1` (stereo unspecified) is lower in cytotoxicity at 10 µM: 1.38% for the first, -8.93% for the second.

Compared with `O=C(CN1CCOC1=O)N1CCC2(CCc3ccccc32)CC1`, `O=S(=O)(C1CC1)N1CCC2(CCCN(Cc3ccccn3)C2)C1` (stereo unspecified) is higher in cytotoxicity at 10 µM: -15.8% for the first, -0.336% for the second.

First: CNC(=O)c1n[nH]c2c1C(c1cccc3[nH]ccc13)CC(=O)N2 (stereo unspecified)
Second: CCc1nccn1C1CCCN(C(=O)Cc2n[nH]c3ccccc23)C1 (stereo unspecified)
The cytotoxicity at 10 µM of the first is higher: 4.06% for the first, -0.337% for the second.

Going from `C[C@H](c1ccc(Cl)cc1)n1c(C2CC2)n[nH]c1=O` to `Cc1csc(NC(=O)c2cnc(C3CCNCC3)cn2)n1`, the cytotoxicity at 10 µM falls from 9.33% to -12.3%.

Compared with `CCOCCC(=O)N(Cc1ccncc1)C(C)CC` (stereo unspecified), `CC(C)N(C)[C@@H]1CCN(Cc2nccs2)[C@H]1Cc1ccncc1` is lower in cytotoxicity at 10 µM: 9.99% for the first, -2.75% for the second.

Compared with `Cc1cc(NCCSc2nccn2C)n2nc(C)c(C)c2n1`, `Cc1noc(C)c1CN(C)CC1CCCN1c1cccnn1` (stereo unspecified) is lower in cytotoxicity at 10 µM: 9.75% for the first, 0.746% for the second.

Going from `Cc1c(NCc2cccnc2)cccc1C(=O)N1CCC(N(C)C)C1` (stereo unspecified) to `O=C(CCc1ccncc1)N1CCCC(n2cccn2)C1` (stereo unspecified), the cytotoxicity at 10 µM falls from 14.1% to -5.57%.

First: O=C(Nc1ccccc1OCc1ccccn1)NC1CCOCC1
Second: NCc1cn(-c2ccccc2C(=O)NCc2ccccc2)cn1
The cytotoxicity at 10 µM of the first is higher: 6.78% for the first, 3.32% for the second.

First: Cc1nc(NCc2scnc2-c2ccccc2)cc(C2CCNCC2)n1
Second: CC(NC(=O)NCC1(c2ccccc2)CCC1)c1nncn1C (stereo unspecified)
The cytotoxicity at 10 µM of the first is higher: 1.69% for the first, -10.4% for the second.

Compared with `Cc1nc(C)n(CC(C)C(=O)N2CCCN(C3CCCC3)CC2)n1` (stereo unspecified), `CN(CCO)Cc1nnc(C2CCN(C3CCCCC3)CC2)n1C` is higher in cytotoxicity at 10 µM: -0.103% for the first, 20.7% for the second.

Going from `CCn1ncc(Br)c1CN(C)S(=O)(=O)c1ccc(C)cc1` to `CCOCC1CN(C(=O)COc2ccccc2C)Cc2ncn(C)c21` (stereo unspecified), the cytotoxicity at 10 µM falls from 14.5% to 0.78%.

Compared with `O=C1CCc2cc(NC(=O)C3CCCN3c3nccs3)ccc2N1` (stereo unspecified), `O=C(Cn1cccnc1=O)NCCc1ccc2c(c1)OCCO2` is higher in cytotoxicity at 10 µM: -10.8% for the first, 4.96% for the second.

Going from `CCc1nnc2n1CCN(C(=O)c1cc(Cl)c[nH]1)C2` to `CCc1ccsc1C(=O)N1CCN(CC(O)CC)CC1` (stereo unspecified), the cytotoxicity at 10 µM rises from -6.1% to -4.25%.

First: O=C(CCNC(=O)c1ccoc1)Nc1cc(F)ccc1F
Second: O=C(CCNC(=O)C1CCCC1)NCc1cccnc1-n1cncn1
The cytotoxicity at 10 µM of the first is lower: -12.8% for the first, -3.39% for the second.

First: O=C(NCCOc1ccc2c(c1)OCO2)C1CC(=O)N(CC2CC2)C1 (stereo unspecified)
Second: FC(F)Oc1ccc(CNCc2cc(Cl)c3c(c2)OCO3)cc1
The cytotoxicity at 10 µM of the first is lower: -6.63% for the first, 2.63% for the second.

Compared with `NC(=O)C1CN(C(=O)Nc2ccccc2SC(F)(F)F)CCO1` (stereo unspecified), `CN(C)[C@@H]1CN(C(=O)Cc2cccs2)[C@@H]2CCCO[C@H]12` is higher in cytotoxicity at 10 µM: -8.3% for the first, 5.93% for the second.

Compared with `CC(C)c1nc(CC(=O)N2CCCC(n3cncn3)C2)cs1` (stereo unspecified), `Cc1cnn(CC2CCCN2CC(=O)Nc2cc(C(C)(C)C)no2)c1` (stereo unspecified) is higher in cytotoxicity at 10 µM: -8.24% for the first, -7.76% for the second.

Going from `COc1ccc(CN2CCc3ncnc(C4CCOC4)c3CC2)cc1` (stereo unspecified) to `CN1CCc2c(c(COc3cncnc3)nn2CC2CC2)C1`, the cytotoxicity at 10 µM rises from -9.25% to 8.61%.

First: CNC(=O)[C@@H]1C[C@H]2CN(c3ncccn3)C[C@H]2N1C(C)C
Second: c1coc(CN2C[C@@H]3CCCO[C@@H]3[C@H](N3CCCC3)C2)c1
The cytotoxicity at 10 µM of the first is higher: 9.72% for the first, -2.02% for the second.
